Experimental data published in PMC9122571 (RSC Advances, 2020).

Tests used:
A549 cells [1] = assay: In vitro cytotoxicity, MTT assay; type: cell-based, human; conditions: 48 h
Summary of the method: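 A549 cells (DMEM, 10% FBS, penicillin/streptomycin, 37 °C, 5% CO2) seeded at 5 × 10³ per well and left overnight. Exposed 48 h to test compound at 6.25–200 μM. MTT (0.5 mg mL−1 in DMEM) added for 4 h; formazan dissolved in DMSO; A490 read. Viability taken as % of (ODtest − ODblank)/(ODcontrol − ODblank); means ± SD.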

[2] = DPPH radical scavenging assay
Summary of the method: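 Test compound dissolved in DMSO and diluted in ethanol; a series of concentrations mixed with 2 mL DPPH solution (3.94 mg per 100 mL anhydrous ethanol). Kept 30 min at room temperature in the dark, then A519 read. Scavenging calculated as % of (Acontrol − Asample)/Acontrol. Vitamin C served as reference.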

A549 cells [3] = assay: Cell viability after H2O2 induced oxidative stress; type: cell-based, human; conditions: A549, 24 h pretreatment at 3.125–100 μM, then 800 μM H2O2 for 4 h
Summary of the method: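 A549 cells in DMEM with 10% FBS and penicillin/streptomycin at 37 °C, 5% CO2, pretreated with test compound for 24 h, then given 800 μM H2O2 for 4 h. Untreated and H2O2-only groups run alongside. Viability by MTT (0.5 mg mL−1, 4 h, DMSO solubilisation, A490) as % of (ODtest − ODblank)/(ODcontrol − ODblank). n = 4; ANOVA with LSD post hoc test.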

| SMILES | viability of A549 cells (A549 cells [1]; concentration ≤200 μM) | free radical scavenging effect compared with vitamin C [2] | other results |
| --- | --- | --- | --- |
| O=C(/C=C\c1ccc(O)c(O)c1)Nc1ccc(S(=O)(=O)Nc2ncccn2)cc1 [CASDZ, (Z)-3-(3,4-Dihydroxyphenyl)-N-(4-(N-pyrimidin-2-ylsulfamoyl)phenyl)acrylamide] | not significantly decreased | higher | growth of A549 cells (A549 cells [1]; concentration of 200 μM): significantly inhibits |
| COc1cnc(NS(=O)(=O)c2ccc(NC(=O)/C=C\c3ccc(O)c(O)c3)cc2)nc1 [CASMD, (Z)-3-(3,4-Dihydroxyphenyl)-N-(4-(N-(5-methoxypyrimidin-2-yl)sulfamoyl)phenyl)acrylamide] | not significantly decreased | higher | viability of A549 cells (A549 cells [1]; concentration ≤100 μM): not significantly decreased |
| CC(=O)Oc1ccc(/C=C\C(=O)Nc2ccc(S(=O)(=O)Nc3ncccn3)cc2)cc1OC(C)=O [ACASDZ, (Z)-4-(3-Oxo-3-(4-(N-pyrimidin-2ylsulfamoyl)phenylamino)prop-1-enyl)-1,2-phenylene diacetate] | not significantly decreased |  |  |
| COc1cnc(NS(=O)(=O)c2ccc(NC(=O)/C=C\c3ccc(OC(C)=O)c(OC(C)=O)c3)cc2)nc1 [ACASMD, (Z)-4-(3-(4-(N-(5-Methoxypyrimidin-2yl)sulfamoyl)phenylamino)-3-oxoprop-1-enyl)-1,2-phenylene diacetate] | not significantly decreased |  |  |
| NS(=O)(=O)c1ccc(NC(=O)/C=C\c2ccc(O)c(O)c2)cc1 [CASN, (Z)-3-(3,4-Dihydroxyphenyl)-N-(4-sulfamoylphenyl)acrylamide] | not significantly decreased | higher |  |
| O=C1O[C@H]([C@@H](O)CO)C(O)=C1O [Vitamin C] |  |  | prevention of 800 μM H2O2 induced decrease in cell viability (A549 cells [3]): could not prevent |
| CC(=O)Oc1ccc(/C=C\C(=O)Nc2ccc(S(N)(=O)=O)cc2)cc1OC(C)=O [ACASN, (Z)-4-(3-Oxo-3-(4-sulfamoylphenylamino)prop-1-enyl)-1,2-phenylene diacetate] | not significantly decreased |  |  |
| O=C(O)/C=C/c1ccc(O)c(O)c1 [Caffeic acid] |  |  | prevention of 800 μM H2O2 induced decrease in cell viability (A549 cells [3]): could not prevent |
